Measured values: paper PMC9521027 (ACS Omega, 2022)
Positions count from the first letter of the chain named.

Key:
URAT1 K393R mutant = target: T1, URAT1 K393R mutant (Homo sapiens, UniProt Q96S37, K393R); experiment: 14C-uric acid binding assay with membrane protein; conditions: 2.5 μg membrane protein, 25 μM 14C-uric acid, 30 min
T1 sequence (Q96S37 1-553 K393R): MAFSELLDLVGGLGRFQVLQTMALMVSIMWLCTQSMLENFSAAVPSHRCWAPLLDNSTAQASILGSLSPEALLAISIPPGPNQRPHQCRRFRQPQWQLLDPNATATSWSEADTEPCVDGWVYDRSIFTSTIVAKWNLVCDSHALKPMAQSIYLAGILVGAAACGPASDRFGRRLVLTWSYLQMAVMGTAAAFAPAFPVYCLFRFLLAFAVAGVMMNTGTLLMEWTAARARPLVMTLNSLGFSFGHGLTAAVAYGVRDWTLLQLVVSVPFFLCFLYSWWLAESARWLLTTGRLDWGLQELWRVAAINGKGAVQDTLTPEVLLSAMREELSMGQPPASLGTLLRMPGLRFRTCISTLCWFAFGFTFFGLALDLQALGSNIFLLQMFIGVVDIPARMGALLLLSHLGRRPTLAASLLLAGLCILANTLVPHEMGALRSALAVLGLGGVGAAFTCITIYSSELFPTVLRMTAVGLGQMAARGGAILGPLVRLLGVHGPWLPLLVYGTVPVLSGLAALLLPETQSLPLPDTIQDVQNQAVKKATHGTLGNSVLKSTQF

URAT1 K393D mutant = target: T2, URAT1 K393D mutant (Homo sapiens, UniProt Q96S37, K393D); experiment: 14C-uric acid binding assay with membrane protein; conditions: 2.5 μg membrane protein, 25 μM 14C-uric acid, 30 min
T2 sequence (Q96S37 1-553 K393D): T1 sequence (Q96S37 1-553 K393R) with R393D
Method in brief: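 Membranes came from HEK293 cells transiently transfected (Lipofectamine 3000) with sequence-confirmed site-directed K393 mutant hURAT1 plasmids; control membranes came from cells transfected with pECFP empty vector. Cells were harvested in ice-cold 25 mM HEPES pH 7.3 with 125 mM sodium gluconate, and membranes were extracted with a kit. Protein was incubated at room temperature, then rapid-filtered, washed with ice-cold DPBS, dissolved in 0.1 M NaOH and scintillation-counted. n = 3, mean ± SD.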

URAT1 K393H mutant = target: T3, URAT1 K393H mutant (Homo sapiens, UniProt Q96S37, K393H); experiment: 14C-uric acid binding assay with membrane protein; conditions: 2.5 μg membrane protein, 25 μM 14C-uric acid, 30 min
T3 sequence (Q96S37 1-553 K393H): T1 sequence (Q96S37 1-553 K393R) with R393H

URAT1 K393E mutant = target: T4, URAT1 K393E mutant (Homo sapiens, UniProt Q96S37, K393E); experiment: 14C-uric acid uptake assay in transfected HEK293 cells; type: cell-based; conditions: K393E, HEK293 cells
T4 sequence (Q96S37 1-553 K393E): T1 sequence (Q96S37 1-553 K393R) with R393E

14C-uric acid binding capacity compared with WT (URAT1 K393R mutant): similar | 14C-uric acid binding compared with WT (URAT1 K393D mutant): significant loss | 14C-uric acid binding capacity compared with WT (URAT1 K393H mutant): similar | 14C-urate transport capacity lost compared with WT (URAT1 K393E mutant): 70–80%
Structure (SMILES): O=c1[nH]c(=O)c2[nH]c(=O)[nH]c2[nH]1 [uric acid]
